Data reported in ChEMBL document CHEMBL5661979, “Pharmacological inhibition of BMK1 suppresses tumor growth through promyelocytic leukemia protein” (Cancer Cell, 2010).
The source made the active and inactive calls. The rule behind the calls is not given here.

Legend:
[1] = target: T1, Ribosomal protein S6 kinase alpha-1 (Homo sapiens, UniProt Q15418); assay: Inhibition of RSK1 domain 2 in human HeLa cells lysate pre incubated for 15 mins followed by ATP acyl phosphate probe addition and measured after 10 mins by LC-MS/MS analysis; format: subcellular
[2] = Clearance in Sprague-Dawley rat at 2 mg/kg, po measured up to 8 hrs by LC-MS/MS analysis; format: ADME, organism-based; details: in vivo
Summary of the method: (§1)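 Sprague-Dawley rats given one intravenous dose or one oral dose of 2 mg/kg. Plasma drug concentrations were followed over time, with samples taken out to 8 hr after dosing. PK parameters (clearance, volume of distribution, half-life, oral bioavailability, Cmax) were calculated from these concentration–time data.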

[3] = target: T2, MAP/microtubule affinity-regulating kinase 3 (Homo sapiens, UniProt P27448); assay: Inhibition of MARK3 in human HeLa cells lysate at 10 uM pre incubated for 15 mins followed by ATP acyl phosphate probe addition and measured after 10 mins by LC-MS/MS analysis relative to control; format: subcellular; details: time 25.0 min
[4] = target: Cyclin-dependent kinase 13 (Homo sapiens, UniProt Q14004); assay: Inhibition of CHED in human HeLa cells lysate at 50 uM pre incubated for 15 mins followed by ADP acyl phosphate probe addition and measured after 10 mins by LC-MS/MS analysis relative to control; format: subcellular; details: time 25.0 min
Summary of the method: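 KiNativ profiling in HeLa lysate (5 mg/mL total protein). Lysate incubated 15 min with inhibitor at 50, 10, 2, 0.8 or 0 μM. ATP or ADP acylphosphate probe then added (5 μM final) and reacted 10 min. Reaction stopped with urea and analysed by targeted MS, using up to four fragment ions per kinase peptide-probe conjugate. % inhibition taken against untreated lysate. Run in duplicate.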

[5] = tested on: HeLa; assay: Antiproliferative activity against human HeLa cells assessed as reduction in cell viability at 5 uM after 48 hrs by MTT assay; format: functional, cell-based
Summary of the method: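 HeLa cells were infected with empty adenovirus or adenovirus encoding dominant-negative BMK1(AEF). After 24 hr they were treated with or without 5 μM drug for 48 hr and read by MTT. % growth inhibition = (1 − MTT of group / MTT of Ad-EV-only cells) × 100. n = 3.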

[6] = target: Serine/threonine-protein kinase tousled-like 2 (Homo sapiens, UniProt Q86UE8); assay: Inhibition of TLK2 in human HeLa cells lysate pre incubated for 15 mins followed by ADP acyl phosphate probe addition and measured after 10 mins by LC-MS/MS analysis; format: subcellular
[7] = target: Mitogen-activated protein kinase 14 (Homo sapiens, UniProt Q16539); assay: Inhibition of p38a in human HeLa cells lysate at 50 uM pre incubated for 15 mins followed by ATP acyl phosphate probe addition and measured after 10 mins by LC-MS/MS analysis relative to control; format: subcellular; details: time 25.0 min
[8] = target: Calcium/calmodulin-dependent protein kinase type II subunit delta (Homo sapiens, UniProt Q13557); assay: Inhibition of CamK2d in human HeLa cells lysate at 50 uM pre incubated for 15 mins followed by ADP acyl phosphate probe addition and measured after 10 mins by LC-MS/MS analysis relative to control; format: subcellular; details: time 25.0 min
[9] = target: Activated CDC42 kinase 1 (Homo sapiens, UniProt Q07912); assay: Inhibition of ACK1 in human HeLa cells lysate pre incubated for 15 mins followed by ADP acyl phosphate probe addition and measured after 10 mins by LC-MS/MS analysis; format: subcellular
Summary of the method: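 HeLa cell lysate (5 mg/mL total protein) preincubated 15 min with inhibitor at 50, 10, 2, 0.8 and 0 μM, then ATP or ADP acylphosphate probe added (5 μM final) for 10 min. Reaction stopped with urea, then targeted LC-MS/MS. Up to four fragment ions per kinase peptide-probe conjugate were used. % inhibition was taken versus untreated lysate. Run in duplicate.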

[10] = target: Mitogen-activated protein kinase 7 (Mus musculus) (UniProt Q9WVS8); assay: Inhibition of BMK1 in mouse MEF cells assessed as increase in p21 protein expression at 5 uM incubated for 16 hrs by Western blot analysis; format: cell-based
Summary of the method: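 Pml+/+ or Pml−/− MEFs treated ±5 μM inhibitor for 16 h. Lysates western blotted for p21, quantified by densitometry and normalized to GAPDH, relative to untreated Pml+/+ MEF set as 1. n = 3, ±SEM.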

[11] = target: Calcium/calmodulin-dependent protein kinase type 1D (Homo sapiens, UniProt Q8IU85); assay: Inhibition of CAMK1d in human HeLa cells lysate pre incubated for 15 mins followed by ADP acyl phosphate probe addition and measured after 10 mins by LC-MS/MS analysis; format: subcellular
Summary of the method: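 KiNativ-type profiling in HeLa lysate (5 mg/mL total protein). Lysate preincubated 15 min with inhibitor at 50, 10, 2, 0.8 or 0 μM, then ATP or ADP acylphosphate probe added (5 μM final) for 10 min. Reaction stopped with urea and analysed by targeted MS, using up to four fragment ions per kinase peptide-probe conjugate. % inhibition calculated against untreated lysate. Duplicate reactions.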

[12] = Half life in Sprague-Dawley rat at 2 mg/kg, po measured up to 8 hrs by LC-MS/MS analysis; format: ADME, organism-based; details: in vivo; summary of the method: as §1
[13] = target: STE20-like serine/threonine-protein kinase (Homo sapiens, UniProt Q9H2G2); assay: Inhibition of SLK in human HeLa cells lysate at 2 uM pre incubated for 15 mins followed by ATP acyl phosphate probe addition and measured after 10 mins by LC-MS/MS analysis relative to control; format: subcellular; details: time 25.0 min
[14] = target: T2, MAP/microtubule affinity-regulating kinase 3; assay: Inhibition of MARK3 in human HeLa cells lysate at 2 uM pre incubated for 15 mins followed by ADP acyl phosphate probe addition and measured after 10 mins by LC-MS/MS analysis relative to control; format: subcellular; details: time 25.0 min
[15] = target: Ribosomal protein S6 kinase alpha-3 (Homo sapiens, UniProt P51812); assay: Inhibition of RSK2 domain 1 active form in human HeLa cells lysate at 2 uM pre incubated for 15 mins followed by ATP acyl phosphate probe addition and measured after 10 mins by LC-MS/MS analysis relative to control; format: subcellular; details: time 25.0 min
[16] = target: T1, Ribosomal protein S6 kinase alpha-1; assay: Inhibition of RSK1 domain 2 K1 site in human HeLa cells lysate at 10 uM pre incubated for 15 mins followed by ADP acyl phosphate probe addition and measured after 10 mins by LC-MS/MS analysis relative to control; format: subcellular; details: time 25.0 min
[17] = target: T3, Phosphatidylinositol 5-phosphate 4-kinase type-2 alpha (Homo sapiens) (UniProt P48426); assay: Inhibition of PIP5K2A LIP1 site in human HeLa cells lysate at 10 uM pre incubated for 15 mins followed by ADP acyl phosphate probe addition and measured after 10 mins by LC-MS/MS analysis relative to control; format: subcellular; details: time 25.0 min
T3 sequence (whole entry): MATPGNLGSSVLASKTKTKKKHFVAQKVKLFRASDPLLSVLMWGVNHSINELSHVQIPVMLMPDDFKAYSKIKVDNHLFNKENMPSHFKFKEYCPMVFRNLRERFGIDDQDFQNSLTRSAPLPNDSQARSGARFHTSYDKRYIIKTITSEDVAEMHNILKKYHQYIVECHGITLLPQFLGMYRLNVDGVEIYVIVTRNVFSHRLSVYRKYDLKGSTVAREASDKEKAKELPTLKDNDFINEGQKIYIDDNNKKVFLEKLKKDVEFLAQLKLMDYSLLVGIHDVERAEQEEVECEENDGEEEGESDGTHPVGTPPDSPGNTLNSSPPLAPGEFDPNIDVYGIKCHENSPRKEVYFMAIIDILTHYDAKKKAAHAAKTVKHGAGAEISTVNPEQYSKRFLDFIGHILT

T1 sequence (Q15418 whole entry, the tested form may be a part): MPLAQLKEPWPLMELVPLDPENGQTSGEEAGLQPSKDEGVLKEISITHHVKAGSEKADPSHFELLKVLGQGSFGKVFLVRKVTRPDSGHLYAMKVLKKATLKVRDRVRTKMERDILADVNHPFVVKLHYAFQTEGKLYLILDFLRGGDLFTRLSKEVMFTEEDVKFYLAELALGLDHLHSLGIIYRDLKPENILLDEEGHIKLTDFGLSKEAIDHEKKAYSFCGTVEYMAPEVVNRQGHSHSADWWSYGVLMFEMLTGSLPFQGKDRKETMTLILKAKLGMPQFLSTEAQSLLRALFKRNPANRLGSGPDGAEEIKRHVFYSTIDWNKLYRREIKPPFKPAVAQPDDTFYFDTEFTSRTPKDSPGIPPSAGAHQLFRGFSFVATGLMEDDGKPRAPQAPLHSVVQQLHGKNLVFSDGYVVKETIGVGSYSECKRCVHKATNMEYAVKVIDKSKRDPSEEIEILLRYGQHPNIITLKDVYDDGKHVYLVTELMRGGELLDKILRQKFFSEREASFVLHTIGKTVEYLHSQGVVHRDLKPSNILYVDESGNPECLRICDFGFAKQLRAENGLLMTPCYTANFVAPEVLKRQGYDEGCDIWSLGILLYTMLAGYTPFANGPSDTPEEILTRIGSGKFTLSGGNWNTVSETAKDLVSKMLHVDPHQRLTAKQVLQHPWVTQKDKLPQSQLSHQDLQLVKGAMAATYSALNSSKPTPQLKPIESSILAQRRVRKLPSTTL
T2 sequence (P27448 whole entry, looked up): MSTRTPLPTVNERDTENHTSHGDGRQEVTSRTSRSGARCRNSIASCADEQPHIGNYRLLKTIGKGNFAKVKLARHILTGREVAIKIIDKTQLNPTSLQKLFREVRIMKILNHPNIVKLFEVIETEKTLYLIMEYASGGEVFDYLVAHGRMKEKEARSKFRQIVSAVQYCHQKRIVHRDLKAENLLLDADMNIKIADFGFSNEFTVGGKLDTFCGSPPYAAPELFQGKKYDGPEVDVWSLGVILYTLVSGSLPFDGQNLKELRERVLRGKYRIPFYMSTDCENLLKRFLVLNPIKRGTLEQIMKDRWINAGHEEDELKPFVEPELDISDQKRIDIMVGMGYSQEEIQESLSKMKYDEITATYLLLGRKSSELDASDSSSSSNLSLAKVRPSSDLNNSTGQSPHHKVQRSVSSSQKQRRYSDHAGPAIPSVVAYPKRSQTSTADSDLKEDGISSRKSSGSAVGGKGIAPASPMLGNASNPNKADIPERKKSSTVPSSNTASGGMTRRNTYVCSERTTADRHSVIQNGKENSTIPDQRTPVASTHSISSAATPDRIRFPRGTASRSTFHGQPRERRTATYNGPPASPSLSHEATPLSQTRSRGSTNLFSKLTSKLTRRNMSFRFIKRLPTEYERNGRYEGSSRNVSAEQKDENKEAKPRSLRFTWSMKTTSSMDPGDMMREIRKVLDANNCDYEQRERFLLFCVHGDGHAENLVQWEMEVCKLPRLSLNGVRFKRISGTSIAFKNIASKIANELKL
Calcium/calmodulin-dependent protein kinase type 1D, sequence (Q8IU85 whole entry, the tested form may be a part): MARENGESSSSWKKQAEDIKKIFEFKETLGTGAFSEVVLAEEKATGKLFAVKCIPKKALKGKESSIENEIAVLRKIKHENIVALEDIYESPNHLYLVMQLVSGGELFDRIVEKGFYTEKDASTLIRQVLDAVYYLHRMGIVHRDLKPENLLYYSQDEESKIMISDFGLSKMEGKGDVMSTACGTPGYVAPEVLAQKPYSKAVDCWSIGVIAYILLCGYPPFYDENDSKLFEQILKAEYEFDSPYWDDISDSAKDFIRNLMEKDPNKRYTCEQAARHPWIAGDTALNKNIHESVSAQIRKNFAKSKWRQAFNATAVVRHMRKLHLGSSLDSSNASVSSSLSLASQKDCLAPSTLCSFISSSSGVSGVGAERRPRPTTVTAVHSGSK
Mitogen-activated protein kinase 14, sequence (Q16539 whole entry): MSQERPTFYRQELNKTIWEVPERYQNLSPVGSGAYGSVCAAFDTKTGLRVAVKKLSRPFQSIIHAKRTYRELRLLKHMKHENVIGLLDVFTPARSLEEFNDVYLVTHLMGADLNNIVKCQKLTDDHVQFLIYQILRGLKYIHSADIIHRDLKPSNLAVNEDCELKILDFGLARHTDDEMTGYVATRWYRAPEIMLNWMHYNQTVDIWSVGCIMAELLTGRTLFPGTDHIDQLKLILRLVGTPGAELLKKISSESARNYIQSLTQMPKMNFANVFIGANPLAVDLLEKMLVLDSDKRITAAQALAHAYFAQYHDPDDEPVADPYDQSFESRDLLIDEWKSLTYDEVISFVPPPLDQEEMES
Serine/threonine-protein kinase tousled-like 2, sequence (Q86UE8 whole entry): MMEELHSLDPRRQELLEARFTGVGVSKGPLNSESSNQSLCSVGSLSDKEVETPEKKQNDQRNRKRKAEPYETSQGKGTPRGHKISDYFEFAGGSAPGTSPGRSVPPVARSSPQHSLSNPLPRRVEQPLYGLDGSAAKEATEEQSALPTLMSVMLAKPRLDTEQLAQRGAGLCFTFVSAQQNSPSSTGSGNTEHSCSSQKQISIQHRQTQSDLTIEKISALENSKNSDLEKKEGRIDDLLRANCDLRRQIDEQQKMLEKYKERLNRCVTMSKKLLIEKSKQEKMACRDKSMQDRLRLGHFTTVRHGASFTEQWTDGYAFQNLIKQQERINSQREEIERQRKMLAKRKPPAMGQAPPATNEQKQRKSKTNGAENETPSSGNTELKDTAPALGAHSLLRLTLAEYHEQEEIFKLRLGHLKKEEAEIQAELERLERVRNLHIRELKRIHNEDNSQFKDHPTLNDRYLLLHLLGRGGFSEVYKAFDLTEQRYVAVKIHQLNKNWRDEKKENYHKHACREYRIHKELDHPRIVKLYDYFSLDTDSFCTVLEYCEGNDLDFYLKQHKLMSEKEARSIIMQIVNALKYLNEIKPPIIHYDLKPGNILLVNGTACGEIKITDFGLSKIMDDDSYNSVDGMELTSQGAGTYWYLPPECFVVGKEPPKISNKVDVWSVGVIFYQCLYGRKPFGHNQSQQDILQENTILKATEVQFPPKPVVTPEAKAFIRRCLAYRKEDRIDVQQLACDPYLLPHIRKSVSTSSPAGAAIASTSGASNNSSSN
Mitogen-activated protein kinase 7 (Mus musculus), sequence (Q9WVS8 whole entry): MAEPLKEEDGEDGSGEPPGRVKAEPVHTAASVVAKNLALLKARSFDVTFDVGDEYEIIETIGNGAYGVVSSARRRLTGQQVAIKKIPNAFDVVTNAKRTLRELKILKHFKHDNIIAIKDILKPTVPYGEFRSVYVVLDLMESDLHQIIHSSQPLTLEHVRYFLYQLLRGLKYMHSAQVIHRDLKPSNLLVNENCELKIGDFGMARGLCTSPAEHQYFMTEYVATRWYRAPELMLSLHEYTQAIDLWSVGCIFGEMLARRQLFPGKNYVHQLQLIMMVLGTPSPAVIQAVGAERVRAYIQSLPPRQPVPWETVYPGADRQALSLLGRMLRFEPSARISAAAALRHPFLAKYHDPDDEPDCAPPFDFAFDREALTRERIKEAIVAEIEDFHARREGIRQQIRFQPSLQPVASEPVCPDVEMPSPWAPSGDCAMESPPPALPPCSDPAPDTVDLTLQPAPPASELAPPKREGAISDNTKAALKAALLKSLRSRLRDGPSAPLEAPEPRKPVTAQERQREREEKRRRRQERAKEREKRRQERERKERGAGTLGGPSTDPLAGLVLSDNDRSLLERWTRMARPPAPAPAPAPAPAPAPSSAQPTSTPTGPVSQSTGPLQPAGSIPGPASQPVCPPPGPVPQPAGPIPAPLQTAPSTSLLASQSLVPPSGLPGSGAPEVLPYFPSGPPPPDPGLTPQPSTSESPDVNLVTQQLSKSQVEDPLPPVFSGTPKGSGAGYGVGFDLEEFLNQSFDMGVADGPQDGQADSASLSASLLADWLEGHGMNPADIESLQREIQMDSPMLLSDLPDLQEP
Calcium/calmodulin-dependent protein kinase type II subunit delta, sequence (Q13557 whole entry): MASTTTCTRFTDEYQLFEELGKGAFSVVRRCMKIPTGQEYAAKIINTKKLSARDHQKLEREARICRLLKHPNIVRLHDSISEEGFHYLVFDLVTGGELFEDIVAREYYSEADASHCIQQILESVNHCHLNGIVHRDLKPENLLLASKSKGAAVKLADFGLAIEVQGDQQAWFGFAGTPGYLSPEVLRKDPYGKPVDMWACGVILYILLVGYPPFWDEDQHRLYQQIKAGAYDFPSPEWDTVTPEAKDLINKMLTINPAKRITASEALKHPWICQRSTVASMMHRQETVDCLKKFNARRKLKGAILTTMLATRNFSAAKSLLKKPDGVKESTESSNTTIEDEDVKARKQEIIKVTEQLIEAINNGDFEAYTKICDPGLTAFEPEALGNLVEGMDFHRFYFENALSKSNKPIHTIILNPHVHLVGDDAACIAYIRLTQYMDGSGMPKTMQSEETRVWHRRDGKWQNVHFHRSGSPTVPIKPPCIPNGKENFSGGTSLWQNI
Ribosomal protein S6 kinase alpha-3, sequence (P51812 whole entry, the tested form may be a part): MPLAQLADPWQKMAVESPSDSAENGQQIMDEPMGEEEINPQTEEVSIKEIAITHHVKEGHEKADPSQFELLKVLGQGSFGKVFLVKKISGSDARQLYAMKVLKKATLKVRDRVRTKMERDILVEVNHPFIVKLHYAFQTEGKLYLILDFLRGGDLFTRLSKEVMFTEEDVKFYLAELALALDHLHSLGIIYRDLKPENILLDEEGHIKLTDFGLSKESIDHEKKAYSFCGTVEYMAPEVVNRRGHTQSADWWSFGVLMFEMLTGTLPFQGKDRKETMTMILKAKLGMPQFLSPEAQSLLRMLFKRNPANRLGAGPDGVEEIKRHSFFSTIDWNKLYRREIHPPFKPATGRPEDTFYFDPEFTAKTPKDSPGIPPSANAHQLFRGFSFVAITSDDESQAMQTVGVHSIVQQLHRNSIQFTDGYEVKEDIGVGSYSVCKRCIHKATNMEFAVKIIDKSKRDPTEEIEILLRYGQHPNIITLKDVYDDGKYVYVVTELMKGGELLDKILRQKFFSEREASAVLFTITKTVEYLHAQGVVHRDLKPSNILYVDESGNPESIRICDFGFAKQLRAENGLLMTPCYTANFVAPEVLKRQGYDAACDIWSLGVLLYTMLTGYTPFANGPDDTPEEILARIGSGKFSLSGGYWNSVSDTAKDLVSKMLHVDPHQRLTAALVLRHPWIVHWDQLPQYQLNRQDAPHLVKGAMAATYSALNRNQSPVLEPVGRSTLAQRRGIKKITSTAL

`CCOc1cc(N2CCC(O)CC2)ccc1Nc1ncc2c(n1)N(C)c1ccccc1C(=O)N2C` gave an IC50 [1] of 26 µM, a CL/F [2] of 26 mL/min/kg and an inhibition [3] of -9.2%. For the same molecule, the inhibition [4] was 12%, the Activity [5] was “Active” and the IC50 [6] was > 50 µM. It also gave an inhibition [7] of 31.4%, an inhibition [8] of 10.3% and an IC50 [9] of 18 µM. For the same molecule, the inhibition [10] was “Active”, the IC50 [11] was > 50 µM and the half-life [12] was 3.4 h. It also gave an inhibition [13] of -6.5%, an inhibition [14] of -3.4% and an inhibition [15] of 8.2%. It also gave an inhibition [16] of 23.4% and an inhibition [17] of 5%.
